Reference: ChEMBL document CHEMBL1144843, “Design and campaign synthesis of pyridine-based histone deacetylase inhibitors” (Bioorg Med Chem Lett, 2008)
pIC50: −log10 of the molar value. In brackets after ≈: the same amount, converted by molar mass.

Columns and labels:
Histone deacetylase 1 = Histone deacetylase 1 (Homo sapiens, UniProt Q13547); experiment: Inhibition of human HDAC1 expressed in Hi5 cells; parameters: species or system BTI-TN-5B1-4
Method in brief: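 C-terminally FLAG-tagged HDAC1 purified on anti-FLAG M2 agarose. Development 30 min at ambient temperature, fluorescence read at ex 360/em 465 nm. IC50 taken from dose–response curves.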

HCT-116 = experiment: Antiproliferative activity against human HCT116 cells after 72 hrs; assay type: functional, cell-based; settings: HCT-116, 72 h
Method in brief: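 HCT116 cells seeded at 1 × 10³ cells/well and left to adhere overnight, then exposed to inhibitors for 72 h. MTS tetrazolium dye added and incubated a further 3 h, with absorbance read at 490 nm.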

[1] = target: Voltage-gated inwardly rectifying potassium channel KCNH2 (Homo sapiens, UniProt Q12809); experiment: Inhibition of human ERG channel
Sequence of Voltage-gated inwardly rectifying potassium channel KCNH2 (Q12809 whole entry): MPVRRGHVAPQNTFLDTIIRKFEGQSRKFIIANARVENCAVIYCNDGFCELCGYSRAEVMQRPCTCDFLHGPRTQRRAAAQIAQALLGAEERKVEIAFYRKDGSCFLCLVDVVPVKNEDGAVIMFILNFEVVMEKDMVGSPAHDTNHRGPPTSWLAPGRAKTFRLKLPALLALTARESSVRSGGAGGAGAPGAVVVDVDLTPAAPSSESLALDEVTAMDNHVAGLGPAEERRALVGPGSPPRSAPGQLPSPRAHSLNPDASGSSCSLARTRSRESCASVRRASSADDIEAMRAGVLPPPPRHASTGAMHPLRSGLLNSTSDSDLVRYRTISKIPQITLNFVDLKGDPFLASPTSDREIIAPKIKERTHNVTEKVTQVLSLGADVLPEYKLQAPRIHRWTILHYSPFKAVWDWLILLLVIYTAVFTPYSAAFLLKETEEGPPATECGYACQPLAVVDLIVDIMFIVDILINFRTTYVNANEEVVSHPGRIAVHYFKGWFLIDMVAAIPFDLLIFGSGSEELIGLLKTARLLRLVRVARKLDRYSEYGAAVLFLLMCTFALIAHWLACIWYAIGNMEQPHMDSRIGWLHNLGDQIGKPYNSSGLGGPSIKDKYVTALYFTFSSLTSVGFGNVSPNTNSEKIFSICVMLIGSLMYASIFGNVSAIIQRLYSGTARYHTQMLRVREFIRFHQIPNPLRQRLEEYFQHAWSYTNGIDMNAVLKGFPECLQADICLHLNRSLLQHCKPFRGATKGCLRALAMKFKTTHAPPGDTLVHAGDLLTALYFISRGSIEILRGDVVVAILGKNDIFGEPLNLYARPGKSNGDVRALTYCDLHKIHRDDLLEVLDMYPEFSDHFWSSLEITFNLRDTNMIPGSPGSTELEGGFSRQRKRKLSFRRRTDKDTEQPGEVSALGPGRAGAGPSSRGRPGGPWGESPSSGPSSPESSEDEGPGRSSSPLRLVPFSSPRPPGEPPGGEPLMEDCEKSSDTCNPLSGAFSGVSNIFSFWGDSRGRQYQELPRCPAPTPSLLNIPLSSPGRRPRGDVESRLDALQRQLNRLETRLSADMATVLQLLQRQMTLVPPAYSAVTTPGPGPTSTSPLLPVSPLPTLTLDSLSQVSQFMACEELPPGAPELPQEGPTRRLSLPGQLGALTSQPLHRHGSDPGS

[2] = Solubility at pH 7.4; assay type: physicochemical; settings: buffer
[3] = Lipophilicity, log D at pH 7.4; assay type: physicochemical; settings: buffer
[4] = Half life in rat at 63.6 umol/kg, po; assay type: ADME, organism-based; settings: in vivo
[5] = Half life in rat at 56.7 umol/kg, po; assay type: ADME, organism-based; settings: in vivo
[6] = Clearance in rat at 2.5 umol/kg, iv; assay type: ADME, organism-based; settings: in vivo
[7] = Half life in rat at 2.5 umol/kg, iv; assay type: ADME, organism-based; settings: in vivo
[8] = Volume of distribution at steady state in rat at 2.5 umol/kg, iv; assay type: ADME, organism-based; settings: in vivo, read-out: Vdss
[9] = Clearance in rat at 5 umol/kg, iv; assay type: ADME, organism-based; settings: in vivo
[10] = Volume of distribution at steady state in rat at 5 umol/kg, iv; assay type: ADME, organism-based; settings: in vivo, read-out: Vdss
[11] = Half life in rat at 56.4 umol/kg, po; assay type: ADME, organism-based; settings: in vivo
[12] = Half life in rat at 55 umol/kg, po; assay type: ADME, organism-based; settings: in vivo
[13] = Half life in rat at 67.1 umol/kg, po; assay type: ADME, organism-based; settings: in vivo
[14] = Half life in rat at 5 umol/kg, iv; assay type: ADME, organism-based; settings: in vivo
[15] = Half life in rat at 55.6 umol/kg, po; assay type: ADME, organism-based; settings: in vivo
[16] = Half life in rat at 10 umol/kg, po; assay type: ADME, organism-based; settings: in vivo
[17] = Half life in rat at 65.2 umol/kg, po; assay type: ADME, organism-based; settings: in vivo
[18] = Half life in mouse at 65.2 umol/kg, po; assay type: ADME, organism-based; settings: in vivo
[19] = Clearance in Beagle dog at 0.8 umol/kg, iv; assay type: ADME, organism-based, Canis lupus familiaris; settings: in vivo
[20] = Volume of distribution at steady state in Beagle dog at 0.8 umol/kg, iv; assay type: ADME, organism-based, Canis lupus familiaris; settings: in vivo, read-out: Vdss
[21] = Half life in Beagle dog at 0.8 umol/kg, iv; assay type: ADME, organism-based, Canis lupus familiaris; settings: in vivo
[22] = Half life in Beagle dog at 3 umol/kg, po; assay type: ADME, organism-based, Canis lupus familiaris; settings: in vivo
[23] = Bioavailability in Beagle dog at 3 umol/kg, po; assay type: ADME, organism-based, Canis lupus familiaris; settings: in vivo
Plasma [24] = experiment: Fraction unbound to rat plasma protein in mouse; assay type: ADME, cell-free
Plasma [25] = experiment: Fraction unbound to rat plasma protein in rat; assay type: ADME, cell-free
Plasma [26] = experiment: Fraction unbound to […]; assay type: ADME, cell-free, Canis lupus familiaris

Sequence of Histone deacetylase 1 (Q13547 whole entry): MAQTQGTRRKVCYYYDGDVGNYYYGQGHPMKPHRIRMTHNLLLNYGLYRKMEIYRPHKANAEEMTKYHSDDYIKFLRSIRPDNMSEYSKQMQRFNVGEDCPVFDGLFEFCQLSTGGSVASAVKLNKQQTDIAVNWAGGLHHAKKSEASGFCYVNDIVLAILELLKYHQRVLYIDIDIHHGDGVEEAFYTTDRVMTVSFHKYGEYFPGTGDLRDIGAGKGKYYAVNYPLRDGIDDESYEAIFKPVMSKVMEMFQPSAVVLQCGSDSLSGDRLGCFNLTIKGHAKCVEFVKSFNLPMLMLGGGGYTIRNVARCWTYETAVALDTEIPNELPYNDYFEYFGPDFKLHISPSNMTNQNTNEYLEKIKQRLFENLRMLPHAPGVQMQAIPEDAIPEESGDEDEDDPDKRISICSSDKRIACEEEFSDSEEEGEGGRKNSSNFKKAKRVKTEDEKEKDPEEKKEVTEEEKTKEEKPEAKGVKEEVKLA

Row | SMILES | pIC50 (Histone deacetylase 1) | pIC50 (HCT-116) | solubility [2] [µM] | logD [3] | clearance [9] [mL/min/kg] | Vd [10] [L/kg] | pIC50 [1] | further results
1 | Nc1ccccc1NC(=O)c1ccc(-c2ncc(CN3CCC3)cc2Cl)cc1 | 7.73 | 6.52 | 1340 (≈ 526 µg/mL) | – | – | – | 4.65 | half-life [4]: 5.2 h
2 | CCN1CCN(Cc2cnc(-c3ccc(C(=O)Nc4ccccc4N)cc3)c(F)c2)CC1 | 7.42 | 6.36 | > 2420 | – | – | – | < 4.50 | –
3 | CCN1CCN(Cc2cnc(-c3ccc(C(=O)Nc4ccccc4N)cc3)c(C#N)c2)CC1 | 8.01 | 6.86 | > 1940 | 1.14 | – | – | < 4.60 | half-life [5]: 3.2 h; clearance [6]: 47.5 mL/min/kg; half-life [7]: 1.1 h; Vd [8]: 3.6 L/kg
4 | N#Cc1cccnc1-c1ccc(C(=O)Nc2ccccc2N)cc1 | 7.91 | 6.54 | 35 (≈ 11 µg/mL) | 1.58 | 56.1 | 1 | < 4.50 | –
5 | CC(C)N1CCN(Cc2cnc(-c3ccc(C(=O)Nc4ccccc4N)cc3)c(Cl)c2)CC1 | 7.88 | 6.51 | > 1490 | 1.68 | – | – | 5.15 | –
6 | CC(C)N1CCN(Cc2cnc(-c3ccc(C(=O)Nc4ccccc4N)cc3)c(C#N)c2)CC1 | 7.98 | 6.85 | 1380 (≈ 630 µg/mL) | 1.28 | – | – | 4.72 | half-life [12]: 4.3 h; clearance [6]: 44 mL/min/kg; half-life [7]: 2 h; Vd [8]: 5.1 L/kg
7 | Cc1cc(CN2CCC2)cnc1-c1ccc(C(=O)Nc2ccccc2N)cc1 | 7.67 | 6.51 | 2240 (≈ 834 µg/mL) | 1.18 | 30.2 | 6.9 | – | half-life [13]: 5.5 h; half-life [14]: 3 h
8 | Nc1ccccc1NC(=O)c1ccc(-c2ncc(CN3CCC3)cc2F)cc1 | 7.30 | 6.43 | 841 (≈ 317 µg/mL) | 1.69 | 34 | 6.3 | < 4.60 | half-life [16]: 5.4 h; half-life [14]: 3.6 h
9 | N#Cc1cc(CN2CCC2)cnc1-c1ccc(C(=O)Nc2ccccc2N)cc1 | 8.01 | 6.86 | 746 (≈ 286 µg/mL) | 1.22 | 19.6 | 5.4 | < 4.60 | half-life [17]: 5.5 h; half-life [18]: 3 h; clearance [19]: 30 mL/min/kg; Vd [20]: 2.32 L/kg; half-life [21]: 1.9 h; half-life [22]: 2.1 h; bioavailability [23]: 13%; fu (Plasma [24]): 54%; fu (Plasma [25]): 53%; fu (Plasma [26]): 48%; half-life [14]: 3.8 h

More lines, main results first:

Row | pIC50 (Histone deacetylase 1) | pIC50 (HCT-116) | solubility [2] [µM] | logD [3] | clearance [9] [mL/min/kg] | Vd [10] [L/kg] | SMILES | pIC50 [1] | further results
10 | 7.73 | 6.64 | > 2350 | 1.2 | – | – | CCN1CCN(Cc2cnc(-c3ccc(C(=O)Nc4ccccc4N)cc3)c(C)c2)CC1 | < 4.60 | –
11 | 7.48 | 6.19 | > 2160 | 1.6 | – | – | CC(C)N1CCN(Cc2cnc(-c3ccc(C(=O)Nc4ccccc4N)cc3)c(F)c2)CC1 | < 4.50 | –
12 | – | 6.62 | > 2620 | 1.44 | – | – | Cc1cc(CN2CCN(C(C)C)CC2)cnc1-c1ccc(C(=O)Nc2ccccc2N)cc1 | – | half-life [11]: 3.4 h
13 | 7.79 | 6.47 | – | 1.81 | – | – | CCN1CCN(Cc2cnc(-c3ccc(C(=O)Nc4ccccc4N)cc3)c(Cl)c2)CC1 | 5.08 | half-life [15]: 4.4 h
